Laboratory results: ChEMBL document CHEMBL4651341, “The discovery of a novel series of compounds with single-dose efficacy against juvenile and adult Schistosoma species” (PLoS Negl Trop Dis, 2021)
In brackets after ≈: the same amount, converted by molar mass.

Experiments:
[1] = Percentage of parent compound remaining after incubation for 90 minutes with cyropreserved mouse hepatocytes at a concentration of 1uM compound and […], determined by LCMS; assay type: ADME, tissue-based, Hepatocyte; conditions: cryopreserved mouse hepatocytes, read-out: Stability
Outline: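 Compound was incubated at 1 µM final (2 µM working solution mixed 1:1 with hepatocyte suspension) in supplemented KHB pH 7.4. Conditions: 37 °C, 5% CO2, gentle mixing, duplicates. Reaction quenched with ice-cold acetonitrile containing standard; analysed by LC-MS/MS. % remaining = AUC at t / AUC at T0.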

[2] = Solubility at 25 degC of compound (diluted from DMSO) in PBS at pH 7.4 determined after 24h (1h sonication, 22h shaking, 1h sonication) by LCMS/MS; assay type: physicochemical
Schistosoma mansoni [3] = test: Concentration required to kill 50% of 42 day old worms 5 days after drug treatment.; assay type: functional, organism-based; conditions: Puerto Rican, 120 h
Outline: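 Adult S. mansoni were perfused from CD1 mice 6 weeks post-infection and washed. They were cultured 3 pairs per well in 1 mL DMEM with 2 mM glutamine, penicillin/streptomycin and 10% FCS […] at 37 °C, 5% CO2. Viability of individual worms was scored on day 5 (120 h).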

Schistosoma mansoni [4] = test: Concentration required to kill 50% of 21 day old worms 5 days after drug treatment.; assay type: functional, organism-based; conditions: Puerto Rican, 120 h
Outline: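 Juvenile S. mansoni (Puerto Rican strain) were perfused from CD1 mice 3 weeks post-infection and washed. They were cultured 6–8 per well in 200 µL DMEM with 2 mM glutamine, penicillin/streptomycin and 10% FCS at 37 °C, 5% CO2. Viability of individual worms was scored on day 5 after dosing (120 h).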

[5] = Concentration required to kill 50% HepG2 cells as detected by MTT staining; assay type: toxicity, cell-based; conditions: homo sapiens, read-out: TC50 (the source's name)
[6] = Mean oral bioavailability in Swiss albino male mice at […] per compound (administered in a mixture of 5 compounds to 3 mice) assessed by LCMS/MS.; note: dose 2.5 mg/kg; assay type: ADME, organism-based; conditions: male, Swiss albino, mouse, in vivo, read-out: Bioavailability
[7] = Mean AUC inf in Swiss albino male mice at 1 mg/kg per compound (administered iv in a mixture of 5 compounds to 3 mice) assessed by LCMS/MS.; assay type: ADME, organism-based; conditions: male, Swiss albino, mouse, in vivo
Outline: (§1)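 Male Swiss albino mice (~30 g), 3 per experiment, mostly dosed as mixtures of 5 compounds iv via the lateral tail vein. Vehicle: 10% DMSO/90% 50 mM Na2HPO4 with 0.5% Tween-80. Blood sampled at 5, 15, 30 min and 1, 2, 4, 8, 24 h. Plasma stored at −20 °C and quantified by LC-MS after acetonitrile precipitation.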

[8] = Mean observed clearance in Swiss albino male mice at 1 mg/kg per compound (administered iv in a mixture of 5 compounds to 3 mice) assessed by LCMS/MS.; assay type: ADME, organism-based; conditions: male, Swiss albino, mouse, in vivo, read-out: Clearance (converted); outline: as §1
[9] = Mean volume of distribution at steady state in Swiss albino male mice at 1 mg/kg per compound (administered iv in a mixture of 5 compounds to 3 mice) assessed by LCMS/MS.; assay type: ADME, organism-based; conditions: mouse, in vivo, read-out: Volume
Outline: (§2)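 Male Swiss albino mice (~30 g), 3 per experiment, mostly dosed as mixtures of 5 compounds iv via the lateral tail vein. Vehicle: 10% DMSO/90% 50 mM Na2HPO4 with 0.5% Tween-80. Plasma stored at −20 °C and quantified by LC-MS after acetonitrile precipitation.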

[10] = Mean half-life in Swiss albino male mice at 1 mg/kg per compound (administered iv in a mixture of 5 compounds to 3 mice) assessed by LCMS/MS.; assay type: ADME, organism-based; conditions: mouse, in vivo; outline: as §2
[11] = Mean plasma concentration at 24h in Swiss albino male mice at […] per compound (administered orally in a mixture of 5 compounds to 3 mice) assessed by LCMS/MS.; assay type: ADME, organism-based; conditions: mouse, po
[12] = Mean plasma concentration at 4h in Swiss albino male mice at […] per compound (administered orally in a mixture of 5 compounds to 3 mice) assessed by LCMS/MS.; assay type: ADME, organism-based; conditions: mouse, po
[13] = Mean time to peak plasma concentration in Swiss albino male mice at […] per compound (administered orally in a mixture of 5 compounds to 3 mice) assessed by LCMS/MS.; assay type: ADME, organism-based; conditions: mouse, po

| remaining at 1.5 h, 1 µM [1] [%] | solubility kinetic at 24 h [2] [µM] | bioavailability [6] [%] | AUC(0-inf) [7] [ng·h/mL] | clearance [8] [mL/min/kg] | Vd [9] [L/kg] | half-life [10] [h] | concentration at 24 h [11] [ng/mL] | concentration at 4 h [12] [ng/mL] | Tmax [13] [h] | SMILES | EC50 (Schistosoma mansoni [3]) [nM] | EC50 (Schistosoma mansoni [4]) [nM] | CC50 [5] [nM] |
| --- | --- | --- | --- | --- | --- | --- | --- | --- | --- | --- | --- | --- | --- |
| 76.5 | 2.95 (≈ 1.38 µg/mL) | – | – | – | – | – | – | – | – | Fc1c(-c2c(C(F)(F)F)nc3cnc(-c4ccnc(C(F)(F)F)c4)cn23)ccc2[nH]ncc12 | 117 | 138 | 7000 |
| 48.2 | 51.6 (≈ 23.9 µg/mL) | 48.6 | 1060 | 7.9 | 4.74 | 9.17 | 21.7 | 161 | 0.333 | Oc1cc(F)c(-c2c(C3CCC3)nc3cnc(-c4ccc(F)c(C(F)(F)F)c4)cn23)c(F)c1 | 58.6 | 72.9 | 5700 |
| 56.2 | – | 91.3 | 2730 | 3.08 | 6.69 | 23.3 | 208 | 322 | 1.67 | Fc1ccc(-c2cn3c(-c4ccc5[nH]ncc5c4)c(C(F)(F)F)nc3cn2)cc1C(F)(F)F | 329 | 350 | – |
| 41.3 | – | 81.8 | 1440 | 5.83 | 3.16 | 7.99 | 60.5 | 371 | 0.667 | CC(C)c1nc2cnc(-c3ccc(F)c(C(F)(F)F)c3)cn2c1-c1ccc2[nH]ncc2c1 | 185 | 174 | – |
| 80.9 | 1.7 (≈ 0.842 µg/mL) | – | – | – | – | – | – | – | – | Fc1c(-c2c(C3CC3)nc3cnc(-c4cccc(S(F)(F)(F)(F)F)c4)cn23)ccc2[nH]ncc12 | 20.7 | 35.8 | 20700 |
| 42.2 | 6.55 (≈ 2.96 µg/mL) | 14.3 | 342 | 25.2 | 1.77 | – | 0.01 | 22.4 | 0.333 | CC(C)c1nn2cnc(-c3ccc(F)c(C(F)(F)F)c3)cc2c1-c1c(F)cc(O)cc1F | 21.7 | 26.9 | 8900 |
| 12.5 | 1.26 (≈ 0.57 µg/mL) | 45 | 360 | 23.3 | 7.39 | 7.09 | 5.17 | 52.6 | 0.25 | CC(C)c1nc2cnc(-c3ccc(F)c(C(F)(F)F)c3)nc2n1-c1c(F)cc(O)cc1F | 71.4 | 128 | 4800 |
| 54.3 | 3.14 (≈ 1.57 µg/mL) | – | – | – | – | – | – | – | – | Oc1cc(F)c(-c2c(C3CC3)nc3cnc(-c4ccc(F)c(C(F)(F)C(F)(F)F)c4)cn23)c(F)c1 | 10.5 | 23.9 | 9400 |
| 41.7 | 32.8 (≈ 15.2 µg/mL) | 55.6 | 528 | 15.9 | 9.19 | 8.48 | 7.01 | 76 | 0.25 | CC1(c2nc3cnc(-c4ccc(F)c(C(F)(F)F)c4)cn3c2-c2c(F)cc(O)cc2F)CC1 | 56.3 | 79.6 | 7900 |
| 69 | – | – | – | – | – | – | – | – | – | Fc1c(-c2c(C(F)(F)F)nc3cnc(-c4cccc(C(F)(F)F)c4)cn23)ccc2[nH]ncc12 | 25.2 | 41.5 | – |
| 33.5 | 2.33 (≈ 1.06 µg/mL) | 57.1 | 320 | 26.2 | 8.08 | – | 7 | 55.8 | 0.25 | Cc1nc2cnc(-c3cccc(C(F)(F)C(F)(F)F)c3)cn2c1-c1c(F)cc(O)cc1F | 33.9 | 35.1 | 9300 |
| 31.6 | 2.43 (≈ 1.15 µg/mL) | – | – | – | – | – | – | – | – | Cc1nc2cnc(-c3ccc(F)c(C(F)(F)C(F)(F)F)c3)cn2c1-c1c(F)cc(O)cc1F | 19.5 | 20.5 | 8800 |
| 50.7 | 1.21 (≈ 0.529 µg/mL) | 21.1 | 144 | 58.5 | 4.06 | 1.24 | 0.01 | 9.68 | 0.333 | CCc1nn2cnc(-c3ccc(F)c(C(F)(F)F)c3)cc2c1-c1c(F)cc(O)cc1F | 10.9 | 32.3 | 9800 |
| 31.1 | 6.63 (≈ 3.26 µg/mL) | 18.4 | 231 | 36.2 | 2.64 | 1.76 | 0.1 | 16.6 | 0.25 | CC(C)c1nc2cnc(-c3cccc(S(F)(F)(F)(F)F)c3)cn2c1-c1c(F)cc(O)cc1F | 23.8 | < 12 | 6600 |
| 94.2 | 0.785 (≈ 0.392 µg/mL) | 81 | 2700 | 3.23 | 5.89 | 22.1 | 165 | 358 | 1 | Fc1ccc(-c2cn3c(-c4ccc5[nH]ncc5c4F)c(C(F)(F)F)nc3cn2)cc1OC(F)(F)F | 16.9 | 20.8 | 12200 |
| 30.2 | 0.951 (≈ 0.412 µg/mL) | – | – | – | – | – | – | – | – | CC(C)c1nc2cnc(-c3cccc(C(F)(F)F)c3)cn2c1-c1c(F)cc(O)cc1F | < 45.5 | 93.7 | 7500 |
| 16.7 | – | – | – | – | – | – | – | – | – | CC(C)c1cccc(-c2cn3c(-c4ccc5[nH]ncc5c4F)c(C(F)(F)F)nc3cn2)c1 | 5.3 | 5.18 | 12900 |
| 68.1 | 0.865 (≈ 0.446 µg/mL) | 83.3 | 1470 | 5.75 | 3.39 | 8.96 | 71.4 | 381 | 2.33 | CC(C)c1nc2cnc(-c3ccc(F)c(S(F)(F)(F)(F)F)c3)cn2c1-c1ccc2[nH]ncc2c1F | 11.2 | 8.21 | – |
| 20.3 | – | – | – | – | – | – | – | – | – | CC(C)c1nc2cnc(-c3ccc(F)c(C(F)(F)F)c3)cn2c1-c1ccc(O)cc1Cl | 102 | 127 | – |

| SMILES | remaining at 1.5 h, 1 µM [1] [%] | solubility kinetic at 24 h [2] [µM] | bioavailability [6] [%] | AUC(0-inf) [7] [ng·h/mL] | clearance [8] [mL/min/kg] | Vd [9] [L/kg] | half-life [10] [h] | concentration at 24 h [11] [ng/mL] | concentration at 4 h [12] [ng/mL] | Tmax [13] [h] | EC50 (Schistosoma mansoni [3]) [nM] | EC50 (Schistosoma mansoni [4]) [nM] | CC50 [5] [nM] |
| --- | --- | --- | --- | --- | --- | --- | --- | --- | --- | --- | --- | --- | --- |
| CC(C)c1nc2cnc(-c3ccc(F)c(C(F)(F)F)c3)cn2c1-c1c(F)cc(OP(=O)(O)O)cc1F | 0.9 | 179 (≈ 95.1 µg/mL) | 21.4 | 54.7 | 153 | 3.62 | 0.416 | 0.1 | 4.01 | 0.25 | 27.2 | 25 | 6500 |
| Cc1nc2cnc(-c3ccc(F)c(C(F)(F)F)c3)cn2c1-c1c(F)cc(OP(=O)(O)O)cc1F | 40.8 | 136 (≈ 68.4 µg/mL) | 39.3 | 111 | 75.3 | 7.18 | 2.31 | 0.1 | 15.6 | 0.25 | – | 103 | 6800 |
